# A selection: hits, their analogues and other compounds. The true share with any hit is near 2.5%.
# Beta2AR agonist – beta2AR agonists driving receptor internalization, primary screen, cell-based, FAP fluorogen, flow cytometry; Am2.2-beta2AR cells; response, % (test concentration not listed); 0.43% of 340,000 active;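 active means response above a set limit, near 3 SD of response in nonfluorescent compounds, cut at about 42% in these data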
# Target sequence (P07550 whole entry, looked up): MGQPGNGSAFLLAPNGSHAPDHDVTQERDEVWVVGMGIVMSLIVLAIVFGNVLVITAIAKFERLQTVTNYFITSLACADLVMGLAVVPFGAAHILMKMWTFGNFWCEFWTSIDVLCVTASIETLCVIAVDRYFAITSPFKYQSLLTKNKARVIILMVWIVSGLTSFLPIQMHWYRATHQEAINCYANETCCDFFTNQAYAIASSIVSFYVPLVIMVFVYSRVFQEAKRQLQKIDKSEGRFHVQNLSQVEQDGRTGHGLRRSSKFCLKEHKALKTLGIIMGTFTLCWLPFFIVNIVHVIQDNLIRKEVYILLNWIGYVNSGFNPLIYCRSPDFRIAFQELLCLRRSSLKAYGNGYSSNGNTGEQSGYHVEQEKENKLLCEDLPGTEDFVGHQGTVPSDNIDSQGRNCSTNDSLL
# ABHD5 PLIN5 PPI – ABHD5-PLIN5 interaction inhibitors, primary screen, cell lysate, split luciferase complementation, luminescence; Split G. princeps luciferase complementation, 4 h; AID 602281, 2012; inhibition, % at 4 µM; 0.78% of 360,000 active; Perilipin-5 (Homo sapiens) + 1-acylglycerol-3-phosphate O-acyltransferase ABHD5 (Homo …;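 active means inhibition above the mean inhibition across every tested compound plus 3 SD, cut at about 22% in these data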;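 further: 0% = DMSO only wells and the 100% control is not disclosed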
# GRK2 aptamer HTS – compounds blocking aptamer binding on GRK2 – biochemical, human GRK2, bead flow cytometry, HTS, primary screen; FAM-aptamer displacement from GRK2; inhibition of aptamer binding, % at 10 µM; 0.59% of 330,000 active;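 active means inhibition of aptamer binding above 40%, roughly 3 SD of noise, on plates passing a quality check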;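 further: median bead fluorescence of bound FAM aptamer so fluorescent compounds give negative values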
# SENP1 inh – human SENP1 catalytic domain inhibitors, primary screen, biochemical, FRET, uHTS; inhibition, % at 10 µM; 0.21% of 360,000 active; recombinant SENP1 catalytic domain, CyPet-SUMO1-YPet FRET cleavage; AID 624204, 2012; Sentrin-specific protease 1 (Homo sapiens), Q9P0U3;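 active means inhibition at least 30% at 10 µM, raw YFP signal under a set limit, fluorescence ratio 0.5 to 1.5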;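 further: 0% = enzyme with DMSO and 100% = no enzyme wells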
#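 material = recombinant human SENP1 catalytic domain, His6-tagged | quantity = 20 pM enzyme | reagent = 25 nM SUMO1 FRET substrate | compound dosing = 10 µM single point, 0.5% DMSO | timing = 50 min enzyme reaction, room temperature, light-protected | detection = FRET, CFP and YFP emission | control set = no-enzyme low, enzyme-DMSO high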
# NadD block – inhibitors of S. aureus NadD, primary screen, biochemical, colorimetric, uHTS | Nicotinate-nucleotide adenylyltransferase NadD (Staphylococcus aureus N315) | purified NadD enzyme, colorimetric absorbance read-out | inhibition, % at 20 µM | 0.78% of 360,000 active; in the data active means inhibition above about 26%
# NadD conf – inhibitors of S. aureus NadD, confirmation, biochemical, colorimetric, single concentration; inhibition, % at 20 µM; purified S. aureus NadD, colorimetric enzyme assay; shares compounds with NadD block; 13% of 2,000 active; in the data active means inhibition mostly above about 42%, no sharp cut-off; inactive means mostly below about 42%
# * hit, by the source's call; x = not tested or not shown.
SMILES,Beta2AR agonist,ABHD5 PLIN5 PPI,GRK2 aptamer HTS,SENP1 inh,NadD block,NadD conf
O=c1c2cc(Br)ccc2nc2n1CCCCC2,-8,4,4,1,-2,x
CCCn1c(N)c(N(CCOC)C(=O)CSCC(=O)Nc2ccc(OC)cc2)c(=O)[nH]c1=O,1,5,1,0,-1,x
Cc1cccc(NS(=O)(=O)c2ccc3c(c2)Cc2cc(S(=O)(=O)Nc4cccc(C)c4C)ccc2-3)c1C,-1,-3,0,1,36*,44
O=C(/C=C/c1ccc(OC(F)F)cc1)OCC(=O)N1CCC(c2ccccc2)=N1,-5,2,0,2,-8,x
Cc1ccccc1CSCC1Nc2ccc(C(=O)NCCc3ccccc3)cc2NC1=O (stereo not drawn),x,-5,x,-18,45*,74*
CCNC(=O)C1(C)CCN(C(=O)c2cccs2)C1 (stereo not drawn),x,-2,x,0,-5,x
Cc1onc(-c2ccccc2)c1C(=O)Nc1sc2c(c1C#N)CCC(C)C2 (stereo not drawn),-2,-5,0,-13,5,x
C=CCn1c(=NC(=O)c2cc(-c3cccs3)nc3ccccc23)sc2cc(S(N)(=O)=O)ccc21,13,11,0,-28,51*,59*
CCOC(=O)c1ccc(-n2c(O)c(/C=N/NC(=O)C3COc4ccccc4O3)c3ccccc3c2=O)cc1 (stereo not drawn),-10,-2,0,-24,31*,41
COCCn1c(C)cc(C2=NNC(=NC3CC3)SC2)c1C,4,-9,14,0,2,x
CCOc1ccc(N=C2SC(C(=O)Nc3ccccc3C#N)C(N)=C2C(=O)Nc2ccc(Cl)cc2)cc1 (stereo not drawn),6,-2,3,-5,31*,6
C#CCN(C[C@H]1[C@H](OC(=O)NCc2ccc(OC)c(OC)c2)[C@H](OC(=O)NCc2ccc(OC)c(OC)c2)C[C@@H](C(=O)OC)[C@H]1C(=O)OC)S(=O)(=O)c1ccc(C)cc1,x,11,x,1,-14,x
CC1(C)Cc2c(c(N3CCOCC3)nc3sc4c(NN)ncnc4c23)CS1,9,-2,0,-61,34*,1
O=C1CN(c2nc(-c3ccccc3)c3cc(Cl)ccc3n2)c2ccccc2N1,6,4,0,-27,-2,x
Cc1cccc(NC(=O)c2nc[nH]c2C(=O)NCCN(CCNC(=O)c2[nH]cnc2C(=O)Nc2cccc(C)c2)CCNC(=O)c2[nH]cnc2C(=O)Nc2cccc(C)c2)c1,1,-32,0,2,42*,-1
CCOC(=O)c1nn(-c2ccc(OC)cc2)c(=O)c2c(N)scc12,-2,-43,1,5,2,x
CC(C)COc1ccc(C(=O)NNC(=O)c2ccc(=O)[nH]c2)cc1,-10,2,0,2,4,x
C=CCOc1c(Br)cc(/C=C2/C(=O)ON=C2C)cc1OC,6,-5,1,2,2,x
Cc1ccc(Cn2c(C3CCCN3c3nc(-c4cc(Cl)c(N)c(Cl)c4)cs3)nc3cc(Cl)c(Cl)cc32)cc1 (stereo not drawn),0,-2,0,-32,51*,43*
O=C(N/N=C/c1cc(Cl)ccc1O)c1ccc(Br)cc1,-7,-5,0,-26,5,x
O=C(CNC(=O)c1ccco1)N/N=C/c1ccc(C(=O)O)cc1,4,-12,4,1,-3,x
Cc1ccc([C@@H]2CC=C(C(=O)O)[C@H](c3ccc(F)cc3)N2S(=O)(=O)c2ccccc2C)cc1,-1,-6,14,2,42*,36
CC(C)CC(=O)Nc1ccc(C(=O)COC(=O)C2=COCCO2)cc1,-7,10,1,1,-2,x
CC(=O)Nc1ccc(S(=O)(=O)/N=C2\SCCN2S(=O)(=O)c2ccc(NC(C)=O)cc2)cc1,-11,3,0,5,58*,48
COc1ccc(-c2cccc(C3CC=CC4C3C(=O)N(Cc3ccccc3)C4c3ccc4ccccc4c3)c2)cc1 (stereo not drawn),-2,5,2,3,31*,5
Cc1ccc(Cl)cc1N1CCN(C(=O)c2cc3c(=O)[nH]c4ccccc4c3n2C)CC1,-10,3,1,0,32*,11
C/C(CCC12CC3CC(CC(C3)C1)C2)=N\NC(N)=S,-3,-6,0,1,34*,44
